Test results: ChEMBL document CHEMBL1828627, “High-throughput-screening-based identification and structure-activity relationship characterization defined (S)-2-(1-aminoisobutyl)-1-(3-chlorobenzyl)benzimidazole as a highly antimycotic agent nontoxic to cell lines” (J Med Chem, 2011)
Activity calls are given as the source filed them.

System: not listed separately
Experiment: Selectivity index of CC50 for human HeLa cells to IC50 for Candida albicans SC5314 infected in HeLa cells
Conditions: not given
How it was run: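 Selectivity index calculated as CC50/IC50. CC50 is the half-maximal cytotoxic concentration in HeLa cells; IC50 is the half-maximal antimycotic concentration in the C. albicans–infected HeLa assay. Both come from 5-day fluorescein diacetate viability readouts.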

Row | SMILES | Ratio CC50/IC50
1 | CC(C)C[C@H](N)c1nc2ccccc2n1Cc1ccc(Cl)cc1 | 9
2 | CCC[C@H](N)c1nc2ccccc2n1Cc1ccc(Cl)cc1 | 14
3 | CC(C)(N)c1nc2ccccc2n1Cc1ccc(Cl)cc1 | 10

System: not listed separately
Experiment: Cytotoxicity against human HeLa cells assessed as cell viability after 5 days by fluorescein diacetate assay
Type: cell-based
Conditions: not given

Row | SMILES | CC50 at 120 h [µM]
4 | CC(C)C[C@H](N)c1nc2ccccc2n1Cc1ccc(Cl)cc1 | 36
5 | CCC[C@H](N)c1nc2ccccc2n1Cc1ccc(Cl)cc1 | 28
6 | CC(C)(N)c1nc2ccccc2n1Cc1ccc(Cl)cc1 | 50

System: Candida albicans
Experiment: Antifungal activity against Candida albicans SC5314 infected in HeLa cells at 20 uM after 5 days by fluorescein diacetate assay
Type: functional, organism-based
Conditions: not given
How it was run: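 Primary HTS: HeLa cells co-incubated with C. albicans plus a single compound at ~20 μM for 5 days. Viability checked microscopically at 18 h and quantified at day 5 by fluorescein diacetate fluorescence. Wells also scanned visually for yeast growth. Hit criterion: >40% signal relative to the uninfected untreated HeLa (~100%) and infected untreated HeLa (~0%) controls.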

Row | SMILES | inhibition
7 | CC(C)(N)c1nc2cc(C(F)(F)F)ccc2n1Cc1cccc(F)c1 | inactive
8 | C[C@H](N)c1nc2ccccc2n1Cc1ccc(Cl)cc1 | inactive
9 | CCC[C@H](N)c1nc2cc(C(F)(F)F)ccc2n1Cc1cccc(C)c1 | inactive
10 | CCC[C@H](N)c1nc2ccccc2n1Cc1cccc(F)c1 | inactive
11 | CC(C)C[C@H](N)c1nc2cc(C(F)(F)F)ccc2n1Cc1ccc(Cl)cc1 | inactive
12 | CCC[C@H](N)c1nc2cc(C(F)(F)F)ccc2n1Cc1cccc(OC)c1 | inactive
13 | Cc1cccc(Cn2c(C(C)(C)N)nc3cc(Cl)c(Cl)cc32)c1 | inactive
14 | CC(C)(N)c1nc2ccccc2n1Cc1cccc(F)c1 | inactive
15 | CC(C)C[C@H](N)c1nc2cc(Cl)c(Cl)cc2n1Cc1cccc(Cl)c1 | inactive
16 | CCC(C)[C@H](N)c1nc2cc(Cl)c(Cl)cc2n1Cc1cccc(Cl)c1 (stereo partly specified) | inactive
17 | Cc1cccc(Cn2c([C@@H](N)CC(C)C)nc3cc(Cl)c(Cl)cc32)c1 | inactive
18 | COc1cccc(Cn2c([C@@H](N)C(C)C)nc3cc(C(F)(F)F)ccc32)c1 | inactive
19 | COc1cccc(Cn2c([C@H](C)N)nc3ccccc32)c1 | inactive
20 | Cc1cccc(Cn2c([C@@H](N)CC(C)C)nc3ccccc32)c1 | inactive
21 | CCC[C@H](N)c1nc2cc(Cl)c(Cl)cc2n1Cc1cccc(Cl)c1 | inactive
22 | CC(C)(N)c1nc2cc(Cl)c(Cl)cc2n1Cc1cccc(Cl)c1 | inactive
23 | CC(C)C[C@H](N)c1nc2ccccc2n1Cc1cccc(Cl)c1 | inactive
24 | CCC(C)[C@H](N)c1nc2cc(Cl)c(Cl)cc2n1Cc1cccc(C)c1 (stereo partly specified) | inactive
25 | CCC[C@H](N)c1nc2cc(Cl)c(Cl)cc2n1Cc1cccc(F)c1 | inactive
26 | CCC(C)[C@H](N)c1nc2cc(C(F)(F)F)ccc2n1Cc1cccc(C)c1 (stereo partly specified) | inactive
27 | CC(C)[C@H](N)c1nc2cc(C(F)(F)F)ccc2n1Cc1cccc(Cl)c1 | inactive

Row | SMILES | inhibition
28 | COc1cccc(Cn2c([C@H](C)N)nc3cc(Cl)c(Cl)cc32)c1 | inactive
29 | C[C@H](N)c1nc2cc(Cl)c(Cl)cc2n1Cc1cccc(F)c1 | inactive
30 | CCC(C)[C@H](N)c1nc2ccccc2n1Cc1cccc(Cl)c1 (stereo partly specified) | inactive
31 | C[C@H](N)c1nc2cc(C(F)(F)F)ccc2n1Cc1ccc(Cl)cc1 | inactive
32 | CC(C)(N)c1nc2cc(C(F)(F)F)ccc2n1Cc1cccc(Cl)c1 | inactive
33 | C[C@H](N)c1nc2cc(Cl)c(Cl)cc2n1Cc1cccc(Cl)c1 | inactive
34 | Cc1cccc(Cn2c(C(C)(C)N)nc3ccccc32)c1 | inactive
35 | CC(C)C[C@H](N)c1nc2cc(Cl)c(Cl)cc2n1Cc1cccc(F)c1 | inactive
36 | CCC[C@H](N)c1nc2ccccc2n1Cc1cccc(OC)c1 | inactive
37 | COc1cccc(Cn2c([C@@H](N)CC(C)C)nc3cc(Cl)c(Cl)cc32)c1 | inactive
38 | CCC(C)[C@H](N)c1nc2cc(Cl)c(Cl)cc2n1Cc1cccc(OC)c1 (stereo partly specified) | inactive
39 | CCC[C@H](N)c1nc2ccccc2n1Cc1cccc(Cl)c1 | inactive
40 | CCC(C)[C@H](N)c1nc2cc(C(F)(F)F)ccc2n1Cc1cccc(OC)c1 (stereo partly specified) | inactive
41 | COc1cccc(Cn2c([C@H](C)N)nc3cc(C(F)(F)F)ccc32)c1 | inactive
42 | CCC[C@H](N)c1nc2cc(Cl)c(Cl)cc2n1Cc1cccc(OC)c1 | inactive
43 | COc1cccc(Cn2c(C(C)(C)N)nc3cc(Cl)c(Cl)cc32)c1 | inactive
44 | CC(C)[C@H](N)c1nc2cc(C(F)(F)F)ccc2n1Cc1cccc(F)c1 | inactive
45 | Cc1cccc(Cn2c([C@@H](N)C(C)C)nc3cc(Cl)c(Cl)cc32)c1 | inactive
46 | CC(C)C[C@H](N)c1nc2ccccc2n1Cc1cccc(F)c1 | inactive
47 | CCC[C@H](N)c1nc2cc(C(F)(F)F)ccc2n1Cc1ccc(Cl)cc1 | inactive
48 | CC(C)C[C@H](N)c1nc2cc(C(F)(F)F)ccc2n1Cc1cccc(Cl)c1 | inactive

Row | SMILES | inhibition
49 | CCC(C)[C@H](N)c1nc2cc(C(F)(F)F)ccc2n1Cc1cccc(F)c1 (stereo partly specified) | inactive
50 | CC(C)C[C@H](N)c1nc2ccccc2n1Cc1ccc(Cl)cc1 | inactive
51 | COc1cccc(Cn2c([C@@H](N)CC(C)C)nc3ccccc32)c1 | inactive
52 | Cc1cccc(Cn2c([C@@H](N)C(C)C)nc3cc(C(F)(F)F)ccc32)c1 | inactive
53 | CC(C)[C@H](N)c1nc2cc(Cl)c(Cl)cc2n1Cc1cccc(Cl)c1 | inactive
54 | CCC(C)[C@H](N)c1nc2ccccc2n1Cc1cccc(C)c1 (stereo partly specified) | inactive
55 | C[C@H](N)c1nc2cc(C(F)(F)F)ccc2n1Cc1cccc(Cl)c1 | inactive
56 | CCC(C)[C@H](N)c1nc2ccccc2n1Cc1cccc(OC)c1 (stereo partly specified) | inactive
57 | C[C@H](N)c1nc2cc(Cl)c(Cl)cc2n1Cc1ccc(Cl)cc1 | inactive
58 | C[C@H](N)c1nc2ccccc2n1Cc1cccc(F)c1 | inactive
59 | CCC[C@H](N)c1nc2cc(Cl)c(Cl)cc2n1Cc1cccc(C)c1 | inactive
60 | CCC[C@H](N)c1nc2cc(C(F)(F)F)ccc2n1Cc1cccc(F)c1 | inactive
61 | CCC(C)[C@H](N)c1nc2ccccc2n1Cc1cccc(F)c1 (stereo partly specified) | inactive
62 | CCC(C)[C@H](N)c1nc2cc(Cl)c(Cl)cc2n1Cc1cccc(F)c1 (stereo partly specified) | inactive
63 | CCC(C)[C@H](N)c1nc2cc(C(F)(F)F)ccc2n1Cc1cccc(Cl)c1 (stereo partly specified) | inactive
64 | CC(C)[C@H](N)c1nc2ccccc2n1Cc1ccc(Cl)cc1 | inactive
65 | CCC[C@H](N)c1nc2cc(Cl)c(Cl)cc2n1Cc1ccc(Cl)cc1 | inactive
66 | COc1cccc(Cn2c(C(C)(C)N)nc3ccccc32)c1 | inactive
67 | CC(C)[C@H](N)c1nc2cc(C(F)(F)F)ccc2n1Cc1ccc(Cl)cc1 | inactive
68 | CCC(C)[C@H](N)c1nc2ccccc2n1Cc1ccc(Cl)cc1 (stereo partly specified) | inactive
69 | C[C@H](N)c1nc2cc(C(F)(F)F)ccc2n1Cc1cccc(F)c1 | inactive

Row | SMILES | inhibition
70 | CC(C)[C@H](N)c1nc2cc(Cl)c(Cl)cc2n1Cc1ccc(Cl)cc1 | inactive
71 | CCC(C)[C@H](N)c1nc2cc(Cl)c(Cl)cc2n1Cc1ccc(Cl)cc1 (stereo partly specified) | inactive
72 | CC(C)(N)c1nc2cc(Cl)c(Cl)cc2n1Cc1ccc(Cl)cc1 | inactive
73 | CC(C)C[C@H](N)c1nc2cc(Cl)c(Cl)cc2n1Cc1ccc(Cl)cc1 | inactive
74 | CC(C)C[C@H](N)c1nc2cc(C(F)(F)F)ccc2n1Cc1cccc(F)c1 | inactive
75 | COc1cccc(Cn2c([C@@H](N)C(C)C)nc3cc(Cl)c(Cl)cc32)c1 | inactive
76 | CC(C)(N)c1nc2cc(C(F)(F)F)ccc2n1Cc1ccc(Cl)cc1 | inactive
77 | Cc1cccc(Cn2c(C(C)(C)N)nc3cc(C(F)(F)F)ccc32)c1 | inactive
78 | COc1cccc(Cn2c([C@@H](N)C(C)C)nc3ccccc32)c1 | inactive
79 | COc1cccc(Cn2c([C@@H](N)CC(C)C)nc3cc(C(F)(F)F)ccc32)c1 | inactive
80 | Cc1cccc(Cn2c([C@@H](N)CC(C)C)nc3cc(C(F)(F)F)ccc32)c1 | inactive
81 | CC(C)[C@H](N)c1nc2cc(Cl)c(Cl)cc2n1Cc1cccc(F)c1 | inactive
82 | COc1cccc(Cn2c(C(C)(C)N)nc3cc(C(F)(F)F)ccc32)c1 | inactive
83 | CC(C)(N)c1nc2ccccc2n1Cc1cccc(Cl)c1 | inactive
84 | CCC(C)[C@H](N)c1nc2cc(C(F)(F)F)ccc2n1Cc1ccc(Cl)cc1 (stereo partly specified) | inactive
85 | CCC[C@H](N)c1nc2ccccc2n1Cc1ccc(Cl)cc1 | inactive
86 | CCC[C@H](N)c1nc2cc(C(F)(F)F)ccc2n1Cc1cccc(Cl)c1 | inactive
87 | CC(C)(N)c1nc2cc(Cl)c(Cl)cc2n1Cc1cccc(F)c1 | inactive
88 | Cc1cccc(Cn2c([C@H](C)N)nc3cc(C(F)(F)F)ccc32)c1 | inactive
89 | CC(C)(N)c1nc2ccccc2n1Cc1ccc(Cl)cc1 | inactive
90 | Cc1cccc(Cn2c([C@H](C)N)nc3cc(Cl)c(Cl)cc32)c1 | inactive

System: Candida albicans
Experiment: Antifungal activity against Candida albicans SC5314 infected in HeLa cells after 5 days by fluorescein diacetate assay
Type: functional, organism-based
Conditions: Candida albicans, SC5314, HeLa, 120 h; read-out: IC50
How it was run: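 HeLa cells co-incubated with C. albicans and compound for 5 days. Dose–response from resynthesized compounds. Host-cell viability checked microscopically at 18 h, then quantified at day 5 by fluorescein diacetate conversion to a fluorophore by live cells. Wells also inspected visually for yeast growth. Controls: untreated uninfected HeLa (~100%) and untreated infected HeLa (~0%). IC50 derived from infected cells; CC50 as half-maximal cytotoxic concentration.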

Row | IC50 [µM] | SMILES
91 | 0.5 | C[C@@H]1[C@H](O)[C@@H](C)/C=C/C=C/C=C/C=C/C=C/C=C/C=C/[C@H](O[C@@H]2O[C@H](C)[C@@H](O)[C@H](N)[C@@H]2O)C[C@@H]2O[C@](O)(C[C@@H](O)C[C@@H](O)[C@H](O)CC[C@@H](O)C[C@@H](O)CC(=O)O[C@H]1C)C[C@H](O)[C@H]2C(=O)O [AMPHOTERICIN B]
92 | 4 | CC(C)C[C@H](N)c1nc2ccccc2n1Cc1ccc(Cl)cc1
93 | 2 | CCC[C@H](N)c1nc2ccccc2n1Cc1ccc(Cl)cc1
94 | 5 | CC(C)(N)c1nc2ccccc2n1Cc1ccc(Cl)cc1

Same assay, conditions: hela

Row | IC50 | SMILES
95 | Not Active | CC(=O)N[C@H](c1nc2ccccc2n1Cc1cccc(Cl)c1)C(C)C
96 | Not Active | CC(C)[C@@H](N)c1nc2ccccc2n1Cc1cccc(Cl)c1
